# Test results reported in ChEMBL document CHEMBL4350961, “Discovery of Pyrrolo[3,2- d]pyrimidin-4-one Derivatives as a New Class of Potent and Cell-Active Inhibitors of P300/CBP-Associated Factor Bromodomain” (J Med Chem, 2019).
# Calls of active or inactive are those of the source. The rule behind the calls is not given here.
# How the values were obtained:
# Homo sapiens = species: Homo sapiens; assay: Inhibition of recombinant full-length human PI3K p120gamma R459Q mutant at 10 uM using phosphatidylinositol-4, 5-bisphosphate as substrate measured after 40 mins by fluorescence assay
# [1] = target: Serine/threonine-protein kinase MRCK alpha (Homo sapiens) (UniProt Q5VT25); assay: Inhibition of recombinant human MRCKalpha (1 to 473 residues) at 10 uM using KKRNRTLTV as substrate measured after 40 mins in presence of [gamma33P]ATP by scintillation counting method
# [2] = target: Calcium/calmodulin-dependent protein kinase type II subunit gamma (Homo sapiens) (UniProt Q13555); assay: Inhibition of recombinant full-length human CaMK2gamma (1 to 330 residues) at 10 uM using calmodulin as substrate measured after 40 mins in presence of [gamma33P]ATP by scintillation counting method
# [3] = target: NUAK family SNF1-like kinase 2 (Homo sapiens) (UniProt Q9H093); assay: Inhibition of recombinant full-length human NUAK2 at 10 uM using KKKVSRSGLYRSPSMPENLNRPR as substrate measured after 40 mins in presence of [gamma33P]ATP by scintillation counting method
# NUAK family SNF1-like kinase 2 (Homo sapiens), sequence (Q9H093 whole entry): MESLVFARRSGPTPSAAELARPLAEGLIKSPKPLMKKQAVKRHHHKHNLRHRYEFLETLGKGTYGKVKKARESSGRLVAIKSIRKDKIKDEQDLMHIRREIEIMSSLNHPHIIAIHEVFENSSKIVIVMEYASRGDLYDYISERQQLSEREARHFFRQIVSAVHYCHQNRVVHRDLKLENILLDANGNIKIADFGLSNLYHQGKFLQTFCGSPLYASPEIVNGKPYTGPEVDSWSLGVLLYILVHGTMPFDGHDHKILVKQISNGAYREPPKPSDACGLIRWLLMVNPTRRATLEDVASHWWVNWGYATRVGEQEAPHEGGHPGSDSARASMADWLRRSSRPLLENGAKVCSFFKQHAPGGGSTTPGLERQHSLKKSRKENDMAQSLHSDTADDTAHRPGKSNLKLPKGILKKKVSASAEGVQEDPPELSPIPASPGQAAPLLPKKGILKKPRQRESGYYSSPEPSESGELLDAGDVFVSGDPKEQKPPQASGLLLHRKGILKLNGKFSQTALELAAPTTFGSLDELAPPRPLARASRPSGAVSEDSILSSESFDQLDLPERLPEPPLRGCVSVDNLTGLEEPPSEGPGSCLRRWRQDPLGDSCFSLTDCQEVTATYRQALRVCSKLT
# [4] = target: Serine/threonine-protein kinase Nek2 (Homo sapiens) (UniProt P51955); assay: Inhibition of recombinant full-length human NEK2 at 10 uM using myelin basic protein as substrate measured after 40 mins in presence of [gamma33P]ATP by scintillation counting method
# Serine/threonine-protein kinase Nek2 (Homo sapiens), sequence (P51955 whole entry): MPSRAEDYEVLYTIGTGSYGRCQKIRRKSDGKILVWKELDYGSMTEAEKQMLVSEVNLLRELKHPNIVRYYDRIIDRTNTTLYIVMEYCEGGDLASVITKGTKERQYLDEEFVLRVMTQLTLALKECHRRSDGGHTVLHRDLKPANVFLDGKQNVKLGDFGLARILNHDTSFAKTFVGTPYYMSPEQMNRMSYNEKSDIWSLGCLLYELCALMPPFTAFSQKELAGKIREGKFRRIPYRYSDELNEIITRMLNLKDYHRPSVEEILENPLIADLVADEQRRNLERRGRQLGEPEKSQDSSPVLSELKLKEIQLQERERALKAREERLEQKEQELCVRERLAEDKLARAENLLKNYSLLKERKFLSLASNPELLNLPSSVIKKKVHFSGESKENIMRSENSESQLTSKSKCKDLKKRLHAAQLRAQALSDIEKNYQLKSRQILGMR
# [5] = target: Dual specificity mitogen-activated protein kinase kinase 1 (Homo sapiens) (UniProt Q02750); assay: Inhibition of recombinant full-length human MEK1 at 10 uM using unactive MAPK2 as substrate measured after 40 mins in presence of [gamma33P]ATP by scintillation counting method
# [6] = target: Inhibitor of nuclear factor kappa-B kinase subunit epsilon (Homo sapiens) (UniProt Q14164); assay: Inhibition of recombinant full-length human IKKepsilon at 10 uM using casein as substrate measured after 40 mins in presence of [gamma33P]ATP by scintillation counting method
# [7] = target: TGF-beta receptor type-2 (Homo sapiens) (UniProt P37173); assay: Inhibition of human TGFBR2 (188 to end residues) using myelin basic protein as substrate measured after 120 mins in presence of [gamma33P]ATP by scintillation counting method
# TGF-beta receptor type-2 (Homo sapiens), sequence (P37173 whole entry): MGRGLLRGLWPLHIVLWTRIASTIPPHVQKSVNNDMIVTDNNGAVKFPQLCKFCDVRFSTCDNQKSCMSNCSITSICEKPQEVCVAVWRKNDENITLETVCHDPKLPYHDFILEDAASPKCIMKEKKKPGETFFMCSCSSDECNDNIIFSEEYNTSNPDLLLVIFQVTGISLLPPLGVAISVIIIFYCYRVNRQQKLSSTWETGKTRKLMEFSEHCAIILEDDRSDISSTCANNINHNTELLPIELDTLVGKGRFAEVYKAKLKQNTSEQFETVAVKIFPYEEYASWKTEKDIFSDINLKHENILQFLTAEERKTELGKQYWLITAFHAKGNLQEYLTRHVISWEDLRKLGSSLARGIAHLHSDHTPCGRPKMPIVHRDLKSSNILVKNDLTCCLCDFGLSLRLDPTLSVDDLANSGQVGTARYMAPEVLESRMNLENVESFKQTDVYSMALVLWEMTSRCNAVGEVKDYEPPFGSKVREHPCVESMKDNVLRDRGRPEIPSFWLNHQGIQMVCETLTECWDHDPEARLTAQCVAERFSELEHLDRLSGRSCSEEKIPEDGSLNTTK
# [8] = target: Protein kinase C alpha type (Homo sapiens) (UniProt P17252); assay: Inhibition of recombinant full-length human PKCalpha at 10 uM using histone H1 as substrate measured after 40 mins in presence of [gamma33P]ATP by scintillation counting method
# [9] = target: Serine/threonine-protein kinase Chk2 (Homo sapiens) (UniProt O96017); assay: Inhibition of recombinant human CHK2 (5 to end residues) at 10 uM using KKKVSRSGLYRSPSMPENLNRPR as substrate measured after 40 mins in presence of [gamma33P]ATP by scintillation counting method
# [10] = target: Cyclin-dependent kinase 5/CDK5 activator 1 (Homo sapiens) (UniProt Q00535+Q15078); assay: Inhibition of recombinant full-length human CDK5/p25 at 10 uM using histone H1 as substrate measured after 40 mins in presence of [gamma33P]ATP by scintillation counting method; format: protein-complex assay
# [11] = target: Serine/threonine-protein kinase ULK1 (Homo sapiens) (UniProt O75385); assay: Inhibition of human ULK1 (1 to 314 residues) using casein as substrate measured after 40 mins in presence of [gamma33P]ATP by scintillation counting method
# [12] = tested on: Proto-oncogene tyrosine-protein kinase receptor Ret (Homo sapiens), P07949 [V804M]; assay: Inhibition of human Ret V804M mutant (658 to end residues) using KKKVSRSGLYRSPSMPENLNRPR as substrate measured after 40 mins in presence of [gamma33P]ATP by scintillation counting method
# Proto-oncogene tyrosine-protein kinase receptor Ret (Homo sapiens), P07949 [V804M], sequence (P07949 whole entry V804M): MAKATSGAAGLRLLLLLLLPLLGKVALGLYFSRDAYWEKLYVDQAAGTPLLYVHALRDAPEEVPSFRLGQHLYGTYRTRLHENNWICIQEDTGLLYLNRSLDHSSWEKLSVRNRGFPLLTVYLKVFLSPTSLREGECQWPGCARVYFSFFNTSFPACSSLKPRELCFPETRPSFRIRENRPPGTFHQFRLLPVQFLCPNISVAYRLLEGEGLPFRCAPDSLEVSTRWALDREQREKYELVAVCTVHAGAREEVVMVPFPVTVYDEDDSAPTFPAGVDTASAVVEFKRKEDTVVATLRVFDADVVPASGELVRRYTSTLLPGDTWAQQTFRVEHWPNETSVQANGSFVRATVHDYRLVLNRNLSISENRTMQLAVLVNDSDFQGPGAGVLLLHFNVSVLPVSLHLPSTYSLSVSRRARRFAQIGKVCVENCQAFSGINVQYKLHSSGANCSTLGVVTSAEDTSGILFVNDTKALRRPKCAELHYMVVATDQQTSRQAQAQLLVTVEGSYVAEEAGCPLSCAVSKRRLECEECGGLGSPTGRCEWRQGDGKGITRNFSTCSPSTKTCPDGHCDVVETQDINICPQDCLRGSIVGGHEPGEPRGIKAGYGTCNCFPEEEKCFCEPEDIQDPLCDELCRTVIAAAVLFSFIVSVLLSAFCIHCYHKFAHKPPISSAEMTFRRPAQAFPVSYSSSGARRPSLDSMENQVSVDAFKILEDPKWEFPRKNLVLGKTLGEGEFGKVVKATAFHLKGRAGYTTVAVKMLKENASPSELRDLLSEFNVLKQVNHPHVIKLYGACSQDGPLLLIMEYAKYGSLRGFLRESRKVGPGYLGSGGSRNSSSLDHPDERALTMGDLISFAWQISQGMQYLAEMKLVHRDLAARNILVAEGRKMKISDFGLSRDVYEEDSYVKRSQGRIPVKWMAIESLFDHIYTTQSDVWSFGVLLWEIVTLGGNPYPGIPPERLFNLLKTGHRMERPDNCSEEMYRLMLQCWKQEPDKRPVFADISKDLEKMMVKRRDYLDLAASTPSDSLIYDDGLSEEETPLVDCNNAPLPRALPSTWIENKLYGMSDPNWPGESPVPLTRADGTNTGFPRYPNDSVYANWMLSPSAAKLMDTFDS
# How it was run: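 Kinase panel of 422 kinases screened by Eurofins KinaseProfiler at a single test-compound concentration of 10 µM.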
# [13] = target: Histone acetyltransferase KAT2A (Homo sapiens, UniProt Q92830); assay: Binding affinity to human N-terminal His-tagged GCN5 assessed as change in melting temperature at 10 uM by SYPRO orange dye-based fluorescence assay
# How it was run: (§1)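 Thermal shift with His-tagged human bromodomain at 2 μM final in 10 mM HEPES pH 7.5, 500 mM NaCl. Compound at 10 μM final with 0.1% DMSO; SYPRO Orange at 1:1000. Equilibrated 3 min at 25 °C, then heated from 25 to 95 °C at 1 °C/min. Melting temperature shift taken from fluorescence; at least duplicate.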
# [14] = tested on: Hepatocyte growth factor receptor (Homo sapiens), P08581 [M1250T]; assay: Inhibition of recombinant human MET A1209G/V1290L/M1268T mutant (974 to end residues) at 10 uM using KKKGQEEEYVFIE as substrate measured after 40 mins in presence of [gamma33P]ATP by scintillation counting method
# [15] = target: ATPase family AAA domain-containing protein 2 (Homo sapiens) (UniProt Q6PL18); assay: Binding affinity to human N-terminal His-tagged ATAD2 assessed as change in melting temperature at 10 uM by SYPRO orange dye-based fluorescence assay; how it was run: as §1
# ATPase family AAA domain-containing protein 2 (Homo sapiens), sequence (Q6PL18 whole entry, the tested form may be a part): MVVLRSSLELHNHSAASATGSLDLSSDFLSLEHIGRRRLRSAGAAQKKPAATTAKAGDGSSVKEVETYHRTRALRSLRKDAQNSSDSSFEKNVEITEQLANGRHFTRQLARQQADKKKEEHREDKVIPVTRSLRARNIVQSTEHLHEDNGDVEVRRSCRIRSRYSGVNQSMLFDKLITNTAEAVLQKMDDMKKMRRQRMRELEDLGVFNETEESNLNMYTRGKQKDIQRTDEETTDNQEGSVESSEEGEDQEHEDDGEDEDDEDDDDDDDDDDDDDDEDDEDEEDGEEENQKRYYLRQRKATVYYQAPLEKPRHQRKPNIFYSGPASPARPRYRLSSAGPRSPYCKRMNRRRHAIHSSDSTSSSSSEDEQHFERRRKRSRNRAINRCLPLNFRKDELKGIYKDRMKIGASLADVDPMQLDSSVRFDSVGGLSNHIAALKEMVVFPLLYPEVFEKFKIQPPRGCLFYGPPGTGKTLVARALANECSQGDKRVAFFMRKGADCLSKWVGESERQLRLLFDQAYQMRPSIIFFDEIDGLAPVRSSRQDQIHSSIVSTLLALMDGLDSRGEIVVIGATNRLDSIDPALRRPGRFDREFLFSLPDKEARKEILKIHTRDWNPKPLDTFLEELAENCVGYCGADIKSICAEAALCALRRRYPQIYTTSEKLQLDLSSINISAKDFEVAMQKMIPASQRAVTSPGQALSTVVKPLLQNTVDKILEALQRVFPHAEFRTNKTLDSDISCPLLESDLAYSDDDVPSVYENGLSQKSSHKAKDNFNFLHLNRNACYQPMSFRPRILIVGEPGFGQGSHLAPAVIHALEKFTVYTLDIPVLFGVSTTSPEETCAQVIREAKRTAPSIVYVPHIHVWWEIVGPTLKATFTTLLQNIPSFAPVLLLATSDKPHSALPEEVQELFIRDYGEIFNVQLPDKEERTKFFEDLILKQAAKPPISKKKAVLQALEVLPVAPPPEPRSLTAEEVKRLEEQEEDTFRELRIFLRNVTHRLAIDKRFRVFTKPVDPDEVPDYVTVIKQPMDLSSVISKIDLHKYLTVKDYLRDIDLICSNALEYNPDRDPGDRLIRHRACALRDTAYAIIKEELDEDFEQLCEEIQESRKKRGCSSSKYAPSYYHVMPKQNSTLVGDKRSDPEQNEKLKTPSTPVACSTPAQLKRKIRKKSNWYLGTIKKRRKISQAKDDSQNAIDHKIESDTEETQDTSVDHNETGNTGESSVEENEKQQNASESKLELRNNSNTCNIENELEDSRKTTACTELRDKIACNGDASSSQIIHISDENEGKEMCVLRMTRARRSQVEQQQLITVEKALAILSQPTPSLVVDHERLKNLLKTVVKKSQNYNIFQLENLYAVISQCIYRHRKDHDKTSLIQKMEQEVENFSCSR
# [16] = tested on: Serine/threonine-protein kinase D1 (Homo sapiens), Q15139 [UNDEFINED MUTATION]; assay: Inhibition of recombinant full-length human PKCmu R135A mutant at 10 uM using KKLNRTLSVA as substrate measured after 40 mins in presence of [gamma33P]ATP by scintillation counting method
# [17] = tested on: Serine/threonine-protein kinase TAO3 (Homo sapiens), Q9H2K8 [UNDEFINED MUTATION]; assay: Inhibition of human TAO3 (1 to 411 residues) using myelin basic protein as substrate measured after 40 mins in presence of [gamma33P]ATP by scintillation counting method
# [18] = target: Wee1-like protein kinase 2 (Homo sapiens) (UniProt P0C1S8); assay: Inhibition of recombinant full-length human WEE1b at 10 uM using LSNLYHQGKFLQTFCGSPLYRRR as substrate measured after 120 mins in presence of [gamma33P]ATP by scintillation counting method
# [19] = target: Homeodomain-interacting protein kinase 1 (Homo sapiens) (UniProt Q86Z02); assay: Inhibition of recombinant human activated HIPK1 (158 to 555 residues) at 10 uM using myelin basic protein as substrate measured after 40 mins in presence of [gamma33P]ATP by scintillation counting method
# [20] = target: Serine/threonine-protein kinase VRK1 (Homo sapiens) (UniProt Q99986); assay: Inhibition of human VRK1 at 10 uM by radiometric method
# Serine/threonine-protein kinase VRK1 (Homo sapiens), sequence (Q99986 whole entry, the tested form may be a part): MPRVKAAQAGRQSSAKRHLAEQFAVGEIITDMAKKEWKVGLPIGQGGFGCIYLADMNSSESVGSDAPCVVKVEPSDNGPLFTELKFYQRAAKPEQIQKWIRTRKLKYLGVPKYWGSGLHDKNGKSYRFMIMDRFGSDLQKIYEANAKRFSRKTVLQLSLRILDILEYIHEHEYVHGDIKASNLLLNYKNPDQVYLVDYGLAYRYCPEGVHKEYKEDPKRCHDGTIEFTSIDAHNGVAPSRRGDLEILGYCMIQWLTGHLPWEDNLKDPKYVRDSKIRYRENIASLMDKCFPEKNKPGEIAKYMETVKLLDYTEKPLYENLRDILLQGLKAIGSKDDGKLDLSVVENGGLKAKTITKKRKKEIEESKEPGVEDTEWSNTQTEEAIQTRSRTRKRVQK
# [21] = target: Tyrosine-protein kinase HCK (Homo sapiens) (UniProt P08631); assay: Inhibition of recombinant human activated HCK (230 to 497 residues) at 10 uM using GGMEDIYFEFMGGKKK as substrate measured after 40 mins in presence of [gamma33P]ATP by scintillation counting method
# Tyrosine-protein kinase HCK (Homo sapiens), sequence (P08631 2-526 limits assumed): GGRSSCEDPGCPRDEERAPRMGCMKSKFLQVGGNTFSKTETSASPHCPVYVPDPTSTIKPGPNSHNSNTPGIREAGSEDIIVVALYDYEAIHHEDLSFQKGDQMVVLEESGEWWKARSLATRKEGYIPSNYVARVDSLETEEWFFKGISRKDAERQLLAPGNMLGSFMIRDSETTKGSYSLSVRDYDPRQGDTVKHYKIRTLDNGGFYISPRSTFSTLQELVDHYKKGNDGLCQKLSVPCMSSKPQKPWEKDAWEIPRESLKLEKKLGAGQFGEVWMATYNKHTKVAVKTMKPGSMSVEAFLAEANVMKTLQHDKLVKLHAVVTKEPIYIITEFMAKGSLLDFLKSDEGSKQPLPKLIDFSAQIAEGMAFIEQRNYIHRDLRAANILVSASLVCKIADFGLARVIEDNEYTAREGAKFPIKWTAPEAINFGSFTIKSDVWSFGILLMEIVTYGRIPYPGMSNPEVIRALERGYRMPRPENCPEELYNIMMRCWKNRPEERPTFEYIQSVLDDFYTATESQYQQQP
# [22] = tested on: Discoidin domain-containing receptor 2 (Homo sapiens), Q16832 [UNDEFINED MUTATION]; assay: Inhibition of recombinant human DDR2 S642A mutant (467 to end residues) at 10 uM using KKSRGDYMTMQIG as substrate measured after 40 mins in presence of [gamma33P]ATP by scintillation counting method
smiles,measurement,setting,value
CN1C[C@H](Nc2nc3cc[nH]c3c(=O)n2C)C[C@H](c2ccc3c(c2)OCCO3)C1,inhibition,Homo sapiens,inactive
same,inhibition,[1],inactive
same,inhibition,[2],inactive
same,inhibition,[3],inactive
same,inhibition,[4],inactive
same,inhibition,[5],inactive
same,inhibition,[6],inactive
same,inhibition,[7],inactive
same,inhibition,[8],inactive
same,inhibition,[9],inactive
same,inhibition,[10],inactive
same,inhibition,[11],inactive
same,inhibition,[12],inactive
same,ΔTm,[13],7.3 °C
same,inhibition,[14],inactive
same,ΔTm,[15],0.3 °C
same,inhibition,[16],inactive
same,inhibition,[17],inactive
same,inhibition,[18],inactive
same,inhibition,[19],inactive
same,inhibition,[20],inactive
same,inhibition,[21],inactive
same,inhibition,[22],inactive
